We go through 13 molecules from paper PMC7380323 (ACS chemical neuroscience, 2020).

Where two headings read alike, the source gives them in different places.

Series [1] deals with Mouse microglia. In kind it is cell-based.
Series [2] relates to Swiss Webster mice. Nature of the series: Formalin test. The settings on record: 30 mg/kg orally. It counts as in vivo, mouse. The procedure, abridged: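 Test compounds given orally four days before 2% formalin was injected into the right hind paw of Swiss Webster mice.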
The subject of a further series is κ-opioid receptor. The note with it: cited from earlier work.
Series [3] deals with Mouse microglia. Description: Cell viability. It counts as cell-based. The settings on record: for Cell viability (%) Mouse microglia 50 μM: CellTiter-Glo.
The subject of series [4] is RAW macrophages. Description: Inhibition of NO production. It counts as cell-based, mouse. The note with it: 24 h, IFNγ/LPS activated, 1 μM GABA. The method, boiled down:
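RAW264.7 murine macrophages were grown in DMEM/high glucose with 10% heat-inactivated FBS, penicillin/streptomycin and Normocin at 37°C and 5% CO2, and passaged by scraping. […] After about 24 h at 37°C, nitrite in the supernatant was measured by Griess assay (absorbance 530 nm).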

Series [5] deals with RAW macrophages. Description: Cell viability. It counts as cell-based, mouse. The note with it: CellTiter-Glo.
Series [6] has as its system Swiss Webster mice. Description: Rotarod test. It counts as in vivo, mouse. The settings on record: 5 mg/kg. On the technique in general: The rotarod test checks motor coordination on a turning rod.
Series [7] deals with HMC3 human microglia cells. In kind it is cell-based. The note with it: −80 mV.
Series [8] has as its system immortalized human microglia cells. Nature of the series: Automated patch clamp, GABA current response in immortalized human microglia. It counts as cell-based.
In series [9] the test system is immortalized mouse microglia cells. Nature of the series: Automated patch clamp, GABA current response in immortalized mouse microglia. It counts as cell-based.

For the molecule `Oc1ccc2c3c1O[C@H]1c4[nH]c5c(c4C[C@@]4(O)[C@@H](C2)N(CC2CC2)CC[C@]314)C[C@@]1(O)[C@H]2Cc3ccc(O)c4c3[C@@]1(CCN2CC1CC1)[C@H]5O4` [norbinaltorphimine], the “reversal of the NO effect of 50 μM MP-IV-010 by antagonist” value in the series on Mouse microglia [1] (antagonist 30 μM, 14 h) is “reversed”.

With `CC(C(=O)O)c1cccc(C(=O)c2ccccc2)c1` (stereo not drawn) [ketoprofen], in the series on Swiss Webster mice [2], the “antinociceptive effect in the formalin test compared with GL-IV-03 10 mg/kg” value is “similar”.

With `CNC1=Nc2ccc(Cl)cc2C(c2ccccc2)=[N+]([O-])C1` [chlordiazepoxide], in the series on κ-opioid receptor, the “affinity for the κ-opioid receptor (in words)” value (“affinity” below) is listed as “micromolar affinities”.

`C#Cc1ccc2c(c1)C(c1ccccn1)=NCc1c(-c3cnco3)ncn1-2` [KRM-II-81]: in the series with Mouse microglia [1], the “Inhibition of NO production (%) Mouse microglia 50 μM” value came out at 0 ± 1%. Further, the “Cell viability (%) Mouse microglia 50 μM” value in the series on Mouse microglia [3] came to 100 ± 5%.

For `Cc1ncc2n1-c1ccc(Cl)cc1C(c1ccccc1F)=NC2` [midazolam], the “affinity” value with κ-opioid receptor is reported as “micromolar affinities”.

As to `C[C@@H]1C[C@H]2[C@@H]3CCC4=CC(=O)C=C[C@]4(C)[C@@]3(F)[C@@H](O)C[C@]2(C)[C@@]1(O)C(=O)CO` [dexamethasone], in the series on Mouse microglia [1] (100 nM, Griess assay after 14 h), the “NO production of activated microglia” value is “reduced NO production”. Moreover, the “cytotoxicity / cell viability in the antagonist experiments (CellTiter-Glo)” value with Mouse microglia [3] (activated mouse microglia, concentrations as in the NO experiments) is “without cell toxicity”.

`CCOC(=O)c1ncn2c1CN(C)C(=O)c1cc(F)ccc1-2` [flumazenil]: the “reversal of the NO effect of 50 μM MP-IV-010 by antagonist” value in the series with Mouse microglia [1] was “did not reverse”.

For the molecule `C#Cc1ccc2c(c1)C(c1ccccc1F)=N[C@H](C)c1c(C(=O)NC)ncn1-2` [MP-III-022], in the series on RAW macrophages [4] (10 μM), the “Inhibition of NO production (%) RAW macrophages 10 μM” value is reported as 9 ± 5%. The “Inhibition of NO production (%) RAW macrophages 50 μM” value with RAW macrophages [4] (50 μM) amounted to 51 ± 7%. In the series on Mouse microglia [1], the “Inhibition of NO production (%) Mouse microglia 10 μM” value was found to be 36 ± 6% and the “Inhibition of NO production (%) Mouse microglia 50 μM” value was 60 ± 12%. Further, the “Cell viability (%) RAW macrophages 50 μM” value in the series with RAW macrophages [5] is listed as 100 ± 11%. The “Cell viability (%) Mouse microglia 50 μM” value in the series on Mouse microglia [3] is 86 ± 2%.

Turning to picrotoxin, the “reversal of the NO effect of 50 μM MP-IV-010 by antagonist” value in the series with Mouse microglia [1] (antagonist 50 μM, with GABA, 14 h) was “did not reverse”.

Regarding SM-21, the “reversal of the NO effect of 50 μM MP-IV-010 by antagonist” value with Mouse microglia [1] (antagonist 30 μM, 14 h) is reported as “no reversal”.

Regarding `CN1C(=O)CN=C(c2ccccc2)c2cc(Cl)ccc21` [diazepam], the “sedation on the rotarod” value in the series with Swiss Webster mice [6] is reported as “sedating”. Moreover, in the series on κ-opioid receptor, the “affinity” value is listed as “micromolar affinities”.

Take `CN1CCc2cc3c(cc2[C@H]1[C@@H]1OC(=O)c2c1ccc1c2OCO1)OCO3` [bicuculline]: the “reversal of the NO effect of 50 μM MP-IV-010 by antagonist” value in the series on Mouse microglia [1] (antagonist 100 μM, with GABA, 14 h) is listed as “did not reverse”.

`NCCCC(=O)O` [GABA, γ-aminobutyric acid]: the “maximum negative current response for 1 mM GABA” value in series [7] was 746 pA. Also, the entries for the “maximum current response for 1 mM GABA” value in [8] and in series [9] were 1245 pA and 1514 pA, respectively. The “secreted NO levels of activated microglia” value with Mouse microglia [1] (1 μM, Griess assay after 14 h) is “no effect”.
